Source: PubChem (Broad Institute)
CFTR F508del cor = correctors of CFTR F508del function in bronchial epithelial cells; CFBE cells, YFP halide quenching; stimulated with forskolin plus potentiator P3; % fluorescence drop versus neutral controls; activity (quench increase), % at 7.58 µM; hit rate 0.36% among 350,000; AID 720511;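 active = mean added fluorescence quench of at least 8% versus neutral control, with both replicates also reaching 8%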;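 also: cells transiently co-express mutant CFTR-F508del with the halide-sensitive YFP; corrector assay measuring rescue of mutant channel to the surface after 24 h compound exposure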
FGF22 binding = binders of recombinant human FGF22 by thermal shift; activity (Tm shift, normalised), % at 9.99 µM; SYPRO orange fluorescence; percent of sucrose octasulfate shift, DMSO zero; Q9HCT0; hit rate 1.5% among 340,000;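 active = mean Tm shift, scaled 0 neutral to 100 positive control, at about 1.3% or above, every replicate too, limit read from the data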
Target sequence (Q9HCT0 whole entry, looked up): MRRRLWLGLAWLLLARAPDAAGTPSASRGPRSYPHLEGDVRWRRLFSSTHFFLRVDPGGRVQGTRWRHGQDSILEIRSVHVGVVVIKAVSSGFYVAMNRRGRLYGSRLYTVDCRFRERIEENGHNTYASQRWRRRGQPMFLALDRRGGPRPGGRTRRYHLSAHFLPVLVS
dFosB activator = activators of mouse delta FosB homodimer; purified delta FosB, TAMRA-CDK5 oligo fluorescence polarization; percent of positive-control signal above neutral wells; activation, % at 25 µM; hit rate 0.99% among 340,000;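 active = mean activation above about 17%, with every replicate also reaching it, limit read from the data, passing the limit was not always enough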
S100A4 inh HTS = blocks human S100A4 binding to myosin IIA peptide. hit rate 0.14% among 360,000. P26447. inhibition, % at 10.7 µM. S100A4/TAMRA-MyoIIA peptide fluorescence polarization. AID 652163;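 active = mean inhibition of at least 70% across replicates, with every replicate also reaching that level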
Target sequence (P26447 whole entry, looked up): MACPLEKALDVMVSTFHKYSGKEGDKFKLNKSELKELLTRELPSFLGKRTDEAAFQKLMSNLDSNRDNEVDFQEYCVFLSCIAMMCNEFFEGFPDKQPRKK
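Test system: S100A4 monomer protein; Medium: HEPES pH 7.2 with CaCl2, KCl, NaCl, DTT, Triton; Probe or stimulus: TAMRA-labelled myosin IIA heavy-chain peptide probe, 5 nM; Doses: one dose per compound; Times: polarization read 5 min after assay mix addition, stable 5–60 min; Benchmarks: neutral control DMSO, positive control TFP.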
An asterisk follows results filed as active; u = inconclusive; x = no result given. The list is not random: actives were taken first. Their share in the collection is about 2.2%.

SMILES	CFTR F508del cor	FGF22 binding	dFosB activator	S100A4 inh HTS
CC(Nc1ccccc1N1CCCCC1)C(=O)N1CCc2ccccc21 (configuration not stated)	-5	43*	5	0
CO[C@@H]1CN(C)C(=O)c2ccc(NS(C)(=O)=O)cc2OC[C@H](C)N(C(=O)CC2CC2)C[C@H]1C	1	0	x	-13
COc1cccc(-n2c(SCC(N)=O)nc3ccccc3c2=O)c1	3	0	5	-11
Cc1noc(C)c1NC(=O)N(C)C[C@H]1Oc2cc(C#CCC3CCCC3)ccc2S(=O)(=O)N([C@@H](C)CO)C[C@@H]1C	10*	-1	x	-4
CCCn1nc(C(=O)N2CCN(c3ccccn3)CC2)c2ccccc2c1=O	0	44*	-4	-3
O=C1C=C(c2ccc(-c3ccccc3)cc2)C[C@@H](c2ccc(F)cc2)C1	0	0	-7	-4
O=C(COC(=O)c1ccc2ccccc2n1)Nc1cccc(S(=O)(=O)NC2=NCCCCC2)c1	-3	43*	-14	-19
COc1cc(CNCCCN2CCOCC2)ccc1OCC(=O)NC(C)(C)C	1	44*	-7	-5
Cc1cc(-c2nn(-c3ccccc3F)cc2CN2CCCC(O)C2)c(C)s1 (configuration not stated)	1	0	-7	-11
Cc1ccc(NC(=S)/N=C(\N)Nc2nc(C)c3cc(C)c(C)cc3n2)cc1C	1	43*	-4	-10
COc1cc(CN(CC(C)C)S(=O)(=O)c2ccccc2Br)cc(OC)c1	-6	43*	1	-3
C[C@@H]1CCCCO[C@@H](CN(C)C(=O)NC2CCCCC2)[C@@H](C)CN([C@@H](C)CO)C(=O)c2cc(NC(=O)Nc3ccc4c(c3)OCO4)ccc2O1	1	0	x	3
COC(=O)c1ccccc1S(=O)(=O)N1CCC(C(=O)NCc2ccccn2)CC1	-1	43*	x	7
CC1=C(C(=O)OC(C)C)C(c2ccc(Cl)cc2)n2c(sc(=Cc3ccc(OCC(=O)O)cc3)c2=O)=N1 (configuration not stated)	2	4.2*	x	-2
COc1ccccc1NC(=O)N1CC(=O)N2[C@@H](CO)[C@H](c3ccc(C#CC(C)C)cc3)[C@@H]2C1	2	0	x	11
CCCNC(=O)N1C[C@@H]2[C@H](c3ccccc31)[C@@H](CO)N2CC1CCCCC1	0	0	x	0
Cc1cc(NN=Cc2ccccn2)nc2ccccc12	6	0	x	0
CCOC(=O)C1C(c2cccc([N+](=O)[O-])c2)C2C(=O)NN=C2CC1(C)O (configuration not stated)	0	43*	-2	-2
COc1ccc(C)cc1Nc1c2c(nc3ccccc13)CCC2	13*	0	-5	-1
COc1ccc(S(=O)(=O)N[C@@H]2CC[C@H](CC(=O)N3CCc4ccccc4C3)O[C@@H]2CO)cc1	0	-1	x	0
CCCCN1C(=O)C(=O)N(CC(=O)NC2CCCc3ccccc32)C1=O (configuration not stated)	0	44*	1	2
COc1ccc(-c2nc(N)ncc2-c2csc(C)n2)c(O)c1OC	0	44*	-3	0
CCc1ccc(S(=O)(=O)Nc2cccc(-c3ccc4nncn4n3)c2)s1	2	43*	4	-3
Cc1ccc2c(c1)C1CN(C)CCC1N2S(=O)(=O)c1cccc(C(F)(F)F)c1 (configuration not stated)	-3	0	6	-6
O=S(=O)(c1ccc(Cl)cc1)c1cnc2ccccc2n1	1	0	10	-16
SMILES	CFTR F508del cor	FGF22 binding	dFosB activator	S100A4 inh HTS
O=C(O)CSc1ncnc2scc(-c3ccccc3)c12	0	43	-3	-7
Cc1cc(C)c(S(C)(=O)=O)c(NN)n1	-2	44*	-1	-3
CCc1ccc(-n2c(=S)sc3c(=O)[nH]c(SCC(=O)NC4CCCCC4)nc32)cc1	1	44*	x	-1
CN1C(=O)c2cc(NC(=O)c3cccs3)ccc2OC[C@H]2O[C@@H](CC(=O)O)CC[C@H]21	-1	0	x	1
C[C@@H]1CCCCO[C@@H](CN(C)S(=O)(=O)c2ccccc2)[C@@H](C)CN([C@@H](C)CO)C(=O)c2cc(NS(=O)(=O)c3ccc(Cl)cc3)ccc2O1	2	0	x	-1
C[C@H](CO)N1C[C@H](C)[C@H](CN(C)C(=O)Cc2ccccc2)OCCCC[C@H](C)Oc2ccc(NC(=O)c3ccccc3)cc2C1=O	-3	0	x	1
CCC(C)C(=O)Nc1nnc(SCC(=O)Nc2ccc(F)cc2)s1 (configuration not stated)	4	0	-3	1
CCc1ccc(C(=O)CN2C(=O)NC(C)(c3ccc(C)cc3)C2=O)cc1 (configuration not stated)	-3	43*	-8	-4
CN(Cc1c(C(=O)N/N=C/c2ccccc2)nnn1-c1nonc1N)c1ccccc1	-1	0	6	-1
Cc1cc2c(cc1S(=O)(=O)Nc1ccc(F)cc1)n(C)c(=O)c(=O)n2C	11*	0	-12	-9
C[C@H]1CN([C@@H](C)CO)C(=O)c2cc(C3=CCCC3)cnc2O[C@H]1CN(C)C(=O)CN1CCOCC1	0	0	x	16
CC(C)Sc1nc2c(cnn2-c2ccccc2)c(=O)[nH]1	-2	0	11	-4
COc1ccc(N=C2C(=O)N3CCCc4cccc2c43)cc1	12*	0	8	-1
CC1CCN(C(=O)c2nc[nH]c2C(=O)N2CCC(C)CC2)CC1	0	0	2	-1
C[C@@H]1CN([C@@H](C)CO)S(=O)(=O)c2ccc(C#CC3CC3)cc2O[C@@H]1CN(C)C(=O)C1CCCCC1	-2	x	x	x
COc1cccc(CNC(=O)COC(=O)c2c(NC(C)=O)sc(C)c2C)c1	-1	43*	-6	1
CCN1C[C@@H](C)[C@H](OC)CN(C)C(=O)c2cc(NC(=O)NC(C)C)ccc2OC[C@H]1C	3	0	x	12
O=C(C[C@H]1CC[C@@H]2[C@H](COC[C@H](O)CN2C(=O)c2ccncc2)O1)NCc1ccc(-c2ccccc2)cc1	2	0	x	14
COc1ccccc1OCC(=O)NNC(=O)CCCC(=O)NNC(=O)COc1ccccc1OC	0	0	0	0
CCCN1CCc2c(sc(NC(=O)c3ccc(S(=O)(=O)N(C)c4ccccc4)cc3)c2C(=O)NC)C1	-1	0	u	3
CO[C@H]1CC[C@H]2CCOc3c(C#N)cccc3C(=O)N(C)[C@H](C)C(=O)N(C)C[C@H]1O2	-1	1	x	-2
CC(=O)N1C(=O)N(C(C)=O)C2C1N(C)C(=O)N2C(C)=O (configuration not stated)	-2	43*	-7	3
Cc1cccc(NC(=O)Cn2cnc3c(cnn3-c3ccc(F)cc3)c2=O)c1C	2	0	49*	-2
C[C@@H]1CN([C@@H](C)CO)C(=O)c2cc(NC(=O)C3CCCCC3)ccc2O[C@@H](C)CCCCO[C@@H]1CN(C)C(=O)Cc1ccccc1	0	0	x	x
